Results reported in ChEMBL document CHEMBL3272319, “Alkyl streptozotocin analogues with improved biological activities” (J Med Chem, 1976).

Assays:
[1] = Antitumor activity against mouse S180A allografted in ICR mouse assessed as tumor growth at 50 mg/kg, ip qd for 5 days measured on day 7 relative to control; format: functional; conditions: route intraperitoneal
Summary of the method: (§1)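 Ascites Sarcoma 180 (1 × 10^7 cells) implanted into ICR mice, six animals per group. Five daily ip injections in saline (days 1–5). Sacrificed day 7. T/C % computed from total packed cell volume (ascites volume × PCV) vs controls. Grades: 100-66 = -, 65-41 = +, 40-11 = ++, 10-0 = +++.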

[2] = test system: Mus musculus; experiment: Toxicity in ICR mouse allografted with mouse S180A assessed as mortality at 50 mg/kg, ip qd for 5 days; format: organism-based; design: dose 50 mg/kg, route intraperitoneal; conditions: in vivo, 120 h
Summary of the method: (§2)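 Ascites Sarcoma 180 (1 × 10^7 cells) implanted into ICR mice, six per group; compound in saline ip once daily days 1-5; sacrifice on day 7; total packed cell volume (ascites volume × PCV) compared with controls as T/C %; mortality recorded.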

[3] = test system: L1210; experiment: Antitumor activity against mouse L1210 cells allografted in BDF1 mouse assessed as increase in host lifespan at 125 mg/kg, ip qd for 5 days relative to control; format: functional; conditions: 120 h, route intraperitoneal
Summary of the method: (§3)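 L1210 (1 × 10^5 cells) implanted into BDF1 mice, six per group; compound in saline ip once daily days 1-5; effect read as % increase in life span, ILS = [(treated life span/control life span) − 1] × 100.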

[4] = test system: Mus musculus; experiment: Toxicity in BDF1 mouse allografted with mouse L1210 cells assessed as mortality at 125 mg/kg, ip qd for 5 days; format: organism-based; design: dose 125 mg/kg, route intraperitoneal; conditions: in vivo, 120 h; summary of the method: as §3
[5] = test system: Bacillus subtilis; experiment: Antibacterial activity against Bacillus subtilis ATCC 6633 assessed as growth inhibition after 18 hrs by broth dilution method; format: functional; conditions: ATCC 6633, 18 h
Summary of the method: (§4)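 Twofold serial dilutions in heart infusion broth. Inoculum was a 24-h heart infusion broth culture diluted 100-fold in physiological saline. Tubes incubated 30 °C for 18 h; the table footnote gives 32 °C for 24 h. MIC in µg/ml is the lowest level giving complete growth inhibition.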

[6] = test system: Escherichia coli; experiment: Antibacterial activity against Escherichia coli NIHJ JC-2 assessed as growth inhibition after 18 hrs by broth dilution method; format: functional; conditions: NIHJ JC-2, 18 h; summary of the method: as §4
[7] = test system: Klebsiella pneumoniae; experiment: Antibacterial activity against Klebsiella pneumoniae ATCC 10031 assessed as growth inhibition after 18 hrs by broth dilution method; format: functional; conditions: ATCC 10031, 18 h; summary of the method: as §4
[8] = test system: Proteus vulgaris; experiment: Antibacterial activity against Proteus vulgaris AHU 1469 assessed as growth inhibition after 18 hrs by broth dilution method; format: functional; conditions: AHU 1469, 18 h; summary of the method: as §4
[9] = test system: Pseudomonas fluorescens; experiment: Antibacterial activity against Pseudomonas fluorescens NIHJ B-254 assessed as growth inhibition after 18 hrs by broth dilution method; format: functional; conditions: NIHJ B-254, 18 h; summary of the method: as §4
[10] = test system: Salmonella typhi; experiment: Antibacterial activity against Salmonella typhi IFM 3020 assessed as growth inhibition after 18 hrs by broth dilution method; format: functional, Salmonella enterica subsp. enterica serovar Typhi; conditions: Salmonella enterica, IFM 3020, 18 h
Summary of the method: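 Twofold serial dilutions in heart infusion broth; inoculum from 24 h heart infusion broth culture diluted 100-fold in physiological saline; tubes incubated 30 °C for 18 h; MIC (µg/ml) = lowest level giving complete growth inhibition.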

[11] = test system: Micrococcus luteus; experiment: Antibacterial activity against Sarcina lutea ATCC 9341 assessed as growth inhibition after 18 hrs by broth dilution method; format: functional; conditions: ATCC 9341, 18 h; summary of the method: as §4
[12] = test system: Shigella sonnei; experiment: Antibacterial activity against Shigella sonnei assessed as growth inhibition after 18 hrs by broth dilution method; format: functional; summary of the method: as §4
[13] = test system: Staphylococcus aureus; experiment: Antibacterial activity against Staphylococcus aureus FDA 209P JC-1 assessed as growth inhibition after 18 hrs by broth dilution method; format: functional; conditions: FDA 209P JC-1, 18 h; summary of the method: as §4
[14] = test system: Enterococcus faecalis; experiment: Antibacterial activity against Streptococcus faecalis ATCC 10541 assessed as growth inhibition after 18 hrs by broth dilution method; format: functional; conditions: ATCC 10541, 18 h; summary of the method: as §4
[15] = (§5) Acute toxicity in ip dosed JCL-ICR mouse assessed as animal death; format: organism-based; conditions: JCL-ICR, in vivo
Summary of the method: (§6)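 Groups of ten female JCL-ICR mice given single ip dose in physiological saline; deaths followed over 7 days; LD50 (and LD10) derived by Litchfield–Wilcoxon method.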

[16] = test system: Mus musculus; experiment: as §5; format: organism-based; conditions: in vivo; summary of the method: as §6
[17] = test system: Mus musculus; experiment: Ratio of compound LD10 to streptozotocin LD10 for JCL-ICR mouse; format: ADME, organism-based; conditions: in vivo
[18] = Ratio of compound LD50 to streptozotocin LD50 for JCL-ICR mouse; format: ADME, organism-based; conditions: in vivo
[19] = test system: Rattus norvegicus; experiment: Diabetogenic activity in iv dosed Wistar rat assessed as increase in blood sugar level administered as single dose by glucose oxidase method; format: ADME, organism-based; conditions: in vivo
Summary of the method: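 Male Wistar rats, about 200 g, five per group, fasted 16 h. Single iv dose into the femoral vein in physiological saline, equimolar across compounds. Caudal-vein blood sampled at set times over 24 h. Sugar measured by glucose oxidase.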

[20] = Antitumor activity against mouse S180A allografted in ICR mouse assessed as tumor growth at 125 mg/kg, ip qd for 5 days measured on day 7 relative to control; format: functional; conditions: route intraperitoneal; summary of the method: as §1
[21] = test system: Mus musculus; experiment: Toxicity in ICR mouse allografted with mouse S180A assessed as mortality at 125 mg/kg, ip qd for 5 days; format: organism-based; design: dose 125 mg/kg, route intraperitoneal; conditions: in vivo, 120 h; summary of the method: as §2

With `CCO[C@H]1O[C@H](CO)[C@@H](O)[C@H](O)[C@H]1NC(=O)N(C)N=O` the T/C [1] was 38%, the Activity [2] was “Non-toxic” and the ILS at 125 mg/kg [3] was 64%. The Activity [4] was “Non-toxic”, the MIC [5] was > 1000 µg/mL and the MIC [6] was > 1000 µg/mL. For the same compound, the MIC [7] was > 1000 µg/mL, the MIC [8] was > 1000 µg/mL and the MIC [9] was > 1000 µg/mL. For the same compound, the MIC [10] was > 1000 µg/mL, the MIC [11] was > 1000 µg/mL and the MIC [12] was > 1000 µg/mL. For the same compound, the MIC [13] was > 1000 µg/mL, the MIC [14] was > 1000 µg/mL and the LD50 [15] was 2050 mg/kg. The LD10 [16] was 2000 mg/kg, the Ratio [17] was 2 and the selectivity ratio [18] was 2. The Activity [19] was “Non-toxic”.
With `CCCCN(N=O)C(=O)N[C@H]1[C@@H](OC)O[C@H](CO)[C@@H](O)[C@@H]1O` the T/C [20] was 75%, the Activity [21] was “Non-toxic” and the Activity [19] was “Non-toxic”.
